Measurements: ChEMBL document CHEMBL1811790, “Oxadiazole derivatives containing 1,4-benzodioxan as potential immunosuppressive agents against RAW264.7 cells” (Bioorg Med Chem, 2011)
Active and inactive are the calls of the source. The rule behind the calls is not given here.

Columns and labels:
RAW264.7 [1] = test: Immunosuppressive activity in mouse RAW264.7 cells assessed as inhibition of LPS-induced nitric oxide production incubated for 24 hrs by Griess method; type: functional
Summary of the method: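 Murine macrophage-like RAW264.7 cells were activated with LPS. Control wells (LPS only) and blank wells (cells only) each received 0.1% DMSO vehicle.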

RAW264.7 [2] = test: Acute toxicity in mouse RAW264.7 cells assessed as OD540 absorbance incubated for 24 hrs by MTT assay; type: cell-based; settings: raw264.7, 24 h
Summary of the method: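 RAW264.7 cells kept in DMEM with 5% FBS, 100 U/mL penicillin and streptomycin, at 37 °C in humidified 5% CO2. Compounds were added at the indicated concentrations for 24 h. MTT reagent (5 mg/mL stock) was then added for 4 h, supernatants were aspirated and formazan crystals were dissolved for reading. Control and blank wells received 0.1% DMSO.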

RAW264.7 [3] = test: Inhibition of iNOS mRNA expression in mouse RAW264.7 cells by RT-PCR; type: functional, cell-based
[4] = target: T1, Nitric oxide synthase, inducible (Mus musculus, UniProt P29477); test: Inhibition of iNOS in mouse RAW264.7 cells assessed as conversion of L-citrulline to L-arginine incubated for 30 mins by scintillation counting; type: cell-based; settings: in the assay text read “conversion of L-arginine to L-citrulline” for “conversion of L-citrulline to L-arginine”
T1 sequence (P29477 whole entry): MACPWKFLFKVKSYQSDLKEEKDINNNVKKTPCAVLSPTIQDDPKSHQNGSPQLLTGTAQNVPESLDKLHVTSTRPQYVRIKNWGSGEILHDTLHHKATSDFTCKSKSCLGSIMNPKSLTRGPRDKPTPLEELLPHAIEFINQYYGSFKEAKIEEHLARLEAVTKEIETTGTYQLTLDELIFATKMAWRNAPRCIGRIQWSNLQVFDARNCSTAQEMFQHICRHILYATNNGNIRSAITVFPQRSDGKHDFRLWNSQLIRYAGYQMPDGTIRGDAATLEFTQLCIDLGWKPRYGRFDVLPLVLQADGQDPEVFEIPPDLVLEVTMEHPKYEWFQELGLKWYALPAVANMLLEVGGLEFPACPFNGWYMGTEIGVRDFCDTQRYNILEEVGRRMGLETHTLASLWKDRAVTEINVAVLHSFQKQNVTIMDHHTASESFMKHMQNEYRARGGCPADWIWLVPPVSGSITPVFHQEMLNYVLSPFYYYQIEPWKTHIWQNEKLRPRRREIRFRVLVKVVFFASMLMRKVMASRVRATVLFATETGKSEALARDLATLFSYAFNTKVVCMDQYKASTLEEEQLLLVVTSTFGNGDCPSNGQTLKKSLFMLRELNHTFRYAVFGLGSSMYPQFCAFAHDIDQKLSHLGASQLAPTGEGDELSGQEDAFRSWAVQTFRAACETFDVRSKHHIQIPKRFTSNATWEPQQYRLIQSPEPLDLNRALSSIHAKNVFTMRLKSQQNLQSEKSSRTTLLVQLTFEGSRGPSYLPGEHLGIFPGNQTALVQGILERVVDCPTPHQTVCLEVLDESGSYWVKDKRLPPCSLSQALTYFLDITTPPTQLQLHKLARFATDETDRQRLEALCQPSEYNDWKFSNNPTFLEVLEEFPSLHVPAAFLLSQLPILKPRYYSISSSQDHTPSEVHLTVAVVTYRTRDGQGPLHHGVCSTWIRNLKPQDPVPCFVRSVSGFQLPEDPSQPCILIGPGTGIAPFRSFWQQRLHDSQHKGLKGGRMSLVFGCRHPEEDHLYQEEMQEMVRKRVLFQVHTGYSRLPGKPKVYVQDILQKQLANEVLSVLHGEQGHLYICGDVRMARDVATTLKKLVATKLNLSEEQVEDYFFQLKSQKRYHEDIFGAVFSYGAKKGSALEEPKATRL
Summary of the method: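 Crude enzyme was the supernatant of collected RAW264.7 cells, adjusted to 50 mM Tris and 100 µM dithiothreitol final. Enzyme was incubated 30 min with NADPH, compound, L-[3H]-arginine (10 µCi/mL stock) and Tris pH 7.5. The reaction was stopped with 0.1 M buffer pH 5.0 containing 2 mM EDTA and 2 mM EGTA, then stirred 5 min with Dowex 50W-8X. L-[3H]-citrulline in the supernatant was read by scintillation counting.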

SMILES | inhibition (INH) (RAW264.7 [1]) [%] | deltaA (RAW264.7 [2]) | inhibition (RAW264.7 [3]) | IC50 [4] [nM]
Clc1ccccc1-c1nnc(-c2ccc3c(c2)OCCO3)o1 | -57.48 | 1.45 |  | 
c1cncc(-c2nnc(-c3ccc4c(c3)OCCO4)o2)c1 | 37.66 | 1.31 | Active | 50
COc1cccc(Cc2nnc(-c3ccc4c(c3)OCCO4)o2)c1 | 21.66 | 0.76 |  | 
c1ccc(-c2nnc(-c3ccc4c(c3)OCCO4)o2)cc1 | 5.08 | 1.5 |  | 2350
COc1cc(-c2nnc(-c3ccc4c(c3)OCCO4)o2)cc(OC)c1OC | 20.03 | 1.02 | inactive | 120
O=[N+]([O-])c1ccccc1-c1nnc(-c2ccc3c(c2)OCCO3)o1 | 3.65 | 0.3 |  | 
c1ccc(OCc2nnc(-c3ccc4c(c3)OCCO4)o2)cc1 | 6.98 | 0.36 |  | 
O=[N+]([O-])c1ccc(-c2nnc(-c3ccc4c(c3)OCCO4)o2)cc1 | 1.34 | 0.57 |  | 
Clc1cccc(Cc2nnc(-c3ccc4c(c3)OCCO4)o2)c1 | 23.7 | 0.2 |  | 
Brc1cncc(-c2nnc(-c3ccc4c(c3)OCCO4)o2)c1 | -42.39 | 1.22 |  | 
Brc1ccc(Cc2nnc(-c3ccc4c(c3)OCCO4)o2)cc1 | -8.53 | 0.99 |  | 
Clc1ccc(OCc2nnc(-c3ccc4c(c3)OCCO4)o2)cc1 | 10.49 | 0.89 |  | 2160
c1ccc(CCc2nnc(-c3ccc4c(c3)OCCO4)o2)cc1 | 3.71 | 0.1 |  | 
O=[N+]([O-])c1cccc(-c2nnc(-c3ccc4c(c3)OCCO4)o2)c1 | -33.82 | 0.73 |  | 
Cc1ccccc1-c1nnc(-c2ccc3c(c2)OCCO3)o1 | 21.58 | 1.03 | inactive | 100
Clc1ccc(Cc2nnc(-c3ccc4c(c3)OCCO4)o2)cc1 | 28.11 | 0.63 |  | 
c1ccc(Cc2nnc(-c3ccc4c(c3)OCCO4)o2)cc1 | -3.63 | 0.45 |  | 
C(=C\c1nnc(-c2ccc3c(c2)OCCO3)o1)/c1ccccc1 | 25.54 | 1.15 | inactive | 90
